Columns and labels:
[1] = target: Receptor-type tyrosine-protein kinase FLT3 (Homo sapiens) (UniProt P36888); experiment: Inhibition of TEL-fused partial length human FLT3 expressed in mouse BA/F3 cells after 72 hrs by cell titer-glo assay; assay type: cell-based
In short: (§1)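 Cells seeded at 3000 per well and exposed to serial compound dilutions for 72 h. Viability read by CellTiter-Glo luminescence and normalised to DMSO controls; mean of three independent measurements. BaF3 lines kept IL-3-free in RPMI 1640/10% FBS after retroviral transduction and puromycin selection. GIST lines grown in DMEM/10% FBS.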

[2] = target: Macrophage colony-stimulating factor 1 receptor (Homo sapiens) (UniProt P07333); experiment: Inhibition of TEL-fused partial length human CSF1R expressed in mouse BA/F3 cells after 72 hrs by cell titer-glo assay; assay type: cell-based; in short: as §1
Macrophage colony-stimulating factor 1 receptor (Homo sapiens), sequence (P07333 whole entry, the tested form may be a part): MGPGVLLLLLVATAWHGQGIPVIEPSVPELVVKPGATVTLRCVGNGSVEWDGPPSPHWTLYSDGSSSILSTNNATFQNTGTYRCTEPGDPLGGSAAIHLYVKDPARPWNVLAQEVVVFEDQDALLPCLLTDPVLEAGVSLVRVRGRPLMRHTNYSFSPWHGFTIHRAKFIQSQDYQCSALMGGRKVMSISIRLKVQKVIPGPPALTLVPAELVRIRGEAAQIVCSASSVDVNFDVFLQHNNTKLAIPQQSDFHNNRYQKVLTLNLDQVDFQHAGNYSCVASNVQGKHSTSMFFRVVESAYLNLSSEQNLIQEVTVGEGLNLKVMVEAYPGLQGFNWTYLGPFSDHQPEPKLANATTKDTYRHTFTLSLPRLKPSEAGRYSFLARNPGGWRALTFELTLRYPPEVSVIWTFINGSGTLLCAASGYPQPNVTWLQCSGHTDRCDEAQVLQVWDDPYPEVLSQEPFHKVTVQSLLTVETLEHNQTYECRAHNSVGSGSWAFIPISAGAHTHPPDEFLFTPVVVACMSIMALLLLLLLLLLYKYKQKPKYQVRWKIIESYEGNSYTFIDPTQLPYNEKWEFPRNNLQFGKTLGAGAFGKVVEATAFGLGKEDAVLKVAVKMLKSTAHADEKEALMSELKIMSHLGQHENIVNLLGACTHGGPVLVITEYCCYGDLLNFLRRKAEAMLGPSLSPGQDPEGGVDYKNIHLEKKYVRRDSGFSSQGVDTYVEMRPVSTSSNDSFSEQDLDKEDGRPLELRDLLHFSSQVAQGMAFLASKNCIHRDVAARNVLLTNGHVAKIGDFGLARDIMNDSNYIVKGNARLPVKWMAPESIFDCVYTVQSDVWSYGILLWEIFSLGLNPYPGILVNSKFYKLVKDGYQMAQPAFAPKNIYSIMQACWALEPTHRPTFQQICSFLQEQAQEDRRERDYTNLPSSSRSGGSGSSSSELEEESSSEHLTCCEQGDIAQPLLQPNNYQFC

[3] = tested on: Mast/stem cell growth factor receptor Kit (Homo sapiens), P10721 [V654A]; experiment: Inhibition of TEL-fused cKIT V654A mutant (unknown origin) expressed in mouse BA/F3 cells assessed as cell growth inhibition after 72 hrs by cell titer-glo assay; assay type: cell-based; in short: as §1
[4] = Cytotoxicity mouse BA/F3 cells assessed as cell growth inhibition after 72 hrs by cell titer-glo assay; assay type: cell-based, BaF3; in short: as §1
[5] = tested on: Mast/stem cell growth factor receptor Kit (Homo sapiens), P10721 [V559D,T670I]; experiment: Inhibition of TEL-fused cKIT T670I/V559D double mutant (unknown origin) expressed in mouse BA/F3 cells assessed as cell growth inhibition after 72 hrs by cell titer-glo assay; assay type: cell-based; in short: as §1
[6] = tested on: Mast/stem cell growth factor receptor Kit (Homo sapiens), P10721 [T670I]; experiment: Inhibition of […] cKIT T670I mutant in human GIST-5R cells assessed as cell growth inhibition after 72 hrs by cell titer-glo assay; assay type: cell-based
[7] = target: T1, Mast/stem cell growth factor receptor Kit (Homo sapiens, UniProt P10721); experiment: Ratio of Imatinib IC50 to compound IC50 for wild type cKIT in human GIST-T1 cells; assay type: cell-based
T1 sequence (P10721 whole entry): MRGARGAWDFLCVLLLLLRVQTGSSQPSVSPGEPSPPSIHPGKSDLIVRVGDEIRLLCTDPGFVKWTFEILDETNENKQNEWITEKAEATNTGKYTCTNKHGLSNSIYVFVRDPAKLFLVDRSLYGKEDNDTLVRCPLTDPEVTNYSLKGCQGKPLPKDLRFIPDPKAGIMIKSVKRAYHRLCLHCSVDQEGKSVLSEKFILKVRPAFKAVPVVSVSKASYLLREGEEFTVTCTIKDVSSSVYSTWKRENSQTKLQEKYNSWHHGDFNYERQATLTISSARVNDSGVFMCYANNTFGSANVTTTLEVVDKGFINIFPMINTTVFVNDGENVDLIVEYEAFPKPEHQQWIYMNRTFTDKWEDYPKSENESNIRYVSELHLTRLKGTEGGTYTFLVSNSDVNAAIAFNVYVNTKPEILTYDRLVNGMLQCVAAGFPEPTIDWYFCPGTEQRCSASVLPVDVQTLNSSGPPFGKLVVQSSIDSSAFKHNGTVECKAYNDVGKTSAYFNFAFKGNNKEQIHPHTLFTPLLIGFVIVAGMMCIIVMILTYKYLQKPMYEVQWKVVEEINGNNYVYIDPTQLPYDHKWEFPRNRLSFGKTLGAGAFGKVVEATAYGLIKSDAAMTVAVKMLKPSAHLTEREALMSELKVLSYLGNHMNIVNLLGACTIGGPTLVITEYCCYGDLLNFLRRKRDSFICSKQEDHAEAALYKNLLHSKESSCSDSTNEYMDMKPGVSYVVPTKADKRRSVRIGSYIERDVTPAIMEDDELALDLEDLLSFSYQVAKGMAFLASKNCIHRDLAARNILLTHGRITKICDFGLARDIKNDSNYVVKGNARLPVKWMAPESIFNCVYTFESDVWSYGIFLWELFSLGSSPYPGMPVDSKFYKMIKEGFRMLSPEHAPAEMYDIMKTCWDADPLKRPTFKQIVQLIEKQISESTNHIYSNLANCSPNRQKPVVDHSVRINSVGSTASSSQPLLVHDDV

[8] = target: T1, Mast/stem cell growth factor receptor Kit; experiment: Inhibition of His-tagged cKIT (unknown origin) expressed in Sf9 cells using Poly(4:1 Glu, Tyr) peptide as substrate after 1 hr by ADP-glo kinase assay
[9] = target: Cyclin-dependent kinase-like 2 (Homo sapiens) (UniProt Q92772); experiment: Inhibition of partial length human CDKL2 expressed in bacterial expression system assessed as activity remaining at 1 uM by kinome scan assay
[10] = target: Macrophage colony-stimulating factor 1 receptor (Homo sapiens) (UniProt P07333); experiment: Inhibition of partial length human CSF1R expressed in bacterial expression system assessed as activity remaining at 1 uM by kinome scan assay
[11] = target: Receptor-type tyrosine-protein kinase FLT3 (Homo sapiens) (UniProt P36888); experiment: Inhibition of partial length human FLT3 expressed in bacterial expression system assessed as activity remaining at 1 uM by kinome scan assay
[12] = target: Proto-oncogene tyrosine-protein kinase receptor Ret (Homo sapiens) (UniProt P07949); experiment: Inhibition of partial length human RET expressed in bacterial expression system assessed as activity remaining at 1 uM by kinome scan assay
Proto-oncogene tyrosine-protein kinase receptor Ret (Homo sapiens), sequence (P07949 whole entry, the tested form may be a part): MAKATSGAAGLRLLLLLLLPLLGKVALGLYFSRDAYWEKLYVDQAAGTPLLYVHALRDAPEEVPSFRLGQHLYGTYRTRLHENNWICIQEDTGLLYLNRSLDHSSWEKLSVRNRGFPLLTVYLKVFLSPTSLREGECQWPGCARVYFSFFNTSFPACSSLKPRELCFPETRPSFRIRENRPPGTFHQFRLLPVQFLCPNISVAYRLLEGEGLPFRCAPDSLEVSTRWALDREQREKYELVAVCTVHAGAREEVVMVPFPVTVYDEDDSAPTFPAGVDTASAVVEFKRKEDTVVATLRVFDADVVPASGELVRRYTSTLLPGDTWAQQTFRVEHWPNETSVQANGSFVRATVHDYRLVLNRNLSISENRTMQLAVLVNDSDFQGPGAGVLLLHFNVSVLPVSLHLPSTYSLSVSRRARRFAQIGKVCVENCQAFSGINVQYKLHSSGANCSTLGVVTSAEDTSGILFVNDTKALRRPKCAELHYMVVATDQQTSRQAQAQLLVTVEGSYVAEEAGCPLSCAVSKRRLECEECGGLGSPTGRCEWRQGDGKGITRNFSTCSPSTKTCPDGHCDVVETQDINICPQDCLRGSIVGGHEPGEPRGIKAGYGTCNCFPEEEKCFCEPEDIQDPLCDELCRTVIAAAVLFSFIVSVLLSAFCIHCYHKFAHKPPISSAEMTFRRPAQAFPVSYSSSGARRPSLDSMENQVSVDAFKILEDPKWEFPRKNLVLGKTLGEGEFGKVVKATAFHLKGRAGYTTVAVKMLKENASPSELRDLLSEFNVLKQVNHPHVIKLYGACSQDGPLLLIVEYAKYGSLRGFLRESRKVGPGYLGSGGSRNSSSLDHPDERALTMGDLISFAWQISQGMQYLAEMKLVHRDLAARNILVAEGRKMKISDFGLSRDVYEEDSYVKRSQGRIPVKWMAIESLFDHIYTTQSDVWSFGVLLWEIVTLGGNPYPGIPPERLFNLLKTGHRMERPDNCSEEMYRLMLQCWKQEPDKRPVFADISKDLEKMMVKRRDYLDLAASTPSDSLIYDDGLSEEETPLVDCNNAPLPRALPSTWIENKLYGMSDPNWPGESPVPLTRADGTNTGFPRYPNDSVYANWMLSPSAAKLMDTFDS

[13] = target: Vascular endothelial growth factor receptor 3 (Homo sapiens) (UniProt P35916); experiment: Inhibition of TEL-fused partial length human FLT4 expressed in mouse BA/F3 cells after 72 hrs by cell titer-glo assay; assay type: cell-based; in short: as §1
[14] = target: Proto-oncogene tyrosine-protein kinase receptor Ret (Homo sapiens) (UniProt P07949); experiment: Inhibition of TEL-fused partial length human RET expressed in mouse BA/F3 cells after 72 hrs by cell titer-glo assay; assay type: cell-based; in short: as §1
[15] = target: Platelet-derived growth factor receptor beta (Homo sapiens) (UniProt P09619); experiment: Inhibition of TEL-fused partial length human PDGFRbeta expressed in mouse BA/F3 cells after 72 hrs by cell titer-glo assay; assay type: cell-based; in short: as §1
[16] = target: T2, Mast/stem cell growth factor receptor Kit (Homo sapiens, UniProt P10721, T670I); experiment: Inhibition of cKIT T670I mutant autophosphorylation at Y703 in human GIST-5R cells at 0.1 to 3 uM after 1 hr by Western blot analysis; assay type: cell-based
T2 sequence (P10721 26-976 T670I limits assumed): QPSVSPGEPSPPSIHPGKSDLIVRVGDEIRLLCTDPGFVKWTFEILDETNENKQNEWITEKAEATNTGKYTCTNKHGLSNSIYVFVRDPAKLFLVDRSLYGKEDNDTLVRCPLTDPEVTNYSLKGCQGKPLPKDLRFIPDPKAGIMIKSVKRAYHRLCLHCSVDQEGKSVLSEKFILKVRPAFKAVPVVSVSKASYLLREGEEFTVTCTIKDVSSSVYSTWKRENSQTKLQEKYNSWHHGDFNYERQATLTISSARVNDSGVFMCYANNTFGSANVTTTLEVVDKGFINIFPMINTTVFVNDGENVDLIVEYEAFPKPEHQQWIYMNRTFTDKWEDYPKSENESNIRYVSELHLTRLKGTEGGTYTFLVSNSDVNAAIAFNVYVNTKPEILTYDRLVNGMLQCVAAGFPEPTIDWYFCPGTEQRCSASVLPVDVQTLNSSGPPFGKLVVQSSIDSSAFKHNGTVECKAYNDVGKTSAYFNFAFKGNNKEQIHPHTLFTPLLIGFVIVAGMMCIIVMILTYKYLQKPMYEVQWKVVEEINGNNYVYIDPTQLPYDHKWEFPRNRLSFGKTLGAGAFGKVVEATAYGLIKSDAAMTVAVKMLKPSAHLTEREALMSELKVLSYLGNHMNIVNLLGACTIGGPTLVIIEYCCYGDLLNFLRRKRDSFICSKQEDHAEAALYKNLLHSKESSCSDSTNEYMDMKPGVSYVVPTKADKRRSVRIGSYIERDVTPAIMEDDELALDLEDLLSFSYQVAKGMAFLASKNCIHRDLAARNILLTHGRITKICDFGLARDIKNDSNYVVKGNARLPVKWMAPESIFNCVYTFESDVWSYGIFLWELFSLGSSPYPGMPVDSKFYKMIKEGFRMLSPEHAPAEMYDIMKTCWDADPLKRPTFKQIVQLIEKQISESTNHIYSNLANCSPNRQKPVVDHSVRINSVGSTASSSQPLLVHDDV
In short: (§2)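 GIST-T1 or GIST-5R cells in DMEM with 10% FBS were treated with serially diluted compound for 1 h. Cells were then lysed and analysed by western blotting.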

[17] = target: T2, Mast/stem cell growth factor receptor Kit; experiment: Inhibition of cKIT T670I mutant autophosphorylation at Y823 in human GIST-5R cells at 0.1 to 3 uM after 1 hr by Western blot analysis; assay type: cell-based; in short: as §2
[18] = target: T2, Mast/stem cell growth factor receptor Kit; experiment: Inhibition of cKIT T670I mutant in human GIST-5R cells assessed as downregulation of AKT phosphorylation at S473 after 1 hr by Western blot analysis; assay type: cell-based; in short: as §2
[19] = Cmax in Sprague-Dawley rat at 1 mg/kg, iv measured up to 8 hrs post dosing; assay type: ADME, organism-based; design: dose 1 mg/kg, route intravenous; conditions: in vivo
In short: (§3)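 Male Sprague-Dawley rats, 8 weeks old, fasted overnight; iv dosing from a 1 mg/mL solution in 5% DMSO/40% PEG400/55% saline. Jugular-vein blood (~0.2 mL, heparinised) taken at 1, 5, 15, 30 min and 1, 2, 4, 6, 8 h; plasma held at -80 °C until analysis; n=3.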

[20] = Apparent clearance in Sprague-Dawley rat at 1 mg/kg, iv measured up to 8 hrs post dosing; assay type: ADME, organism-based; conditions: in vivo, read-out: CL(app) (converted); in short: as §3
[21] = MRT (0 to infinity) in Sprague-Dawley rat at 1 mg/kg, iv measured up to 8 hrs post dosing; assay type: ADME, organism-based; conditions: in vivo
In short: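 Male Sprague-Dawley rats, 8 weeks old, fasted overnight, dosed at 1 mg/kg iv from a 1 mg/mL stock in 5% DMSO/40% PEG400/55% saline. About 0.2 mL jugular blood taken into heparin at 1 min to 8 h. Plasma held at -80 °C until analysis. n = 3, mean reported.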

[22] = Toxicity in nu/nu mouse xenografted with TEL-fused cKIT T670I mutant expressed in mouse BA/F3 cells assessed as body weight reduction at 25 to 100 mg/kg/day, ip after 10 days; assay type: organism-based; conditions: in vivo, 240 h
In short: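 Female nu/nu mice, 5 weeks old on purchase, injected subcutaneously in the right flank with 1×10^6 BaF3-TEL-cKIT-T670I cells in PBS/Matrigel 1:1. At 200–400 mm³ tumours, mice were randomized to 7 per group. They then got 25, 50 or 100 mg/kg/day ip or vehicle (0.5% methylcellulose/0.4% Tween80 in water) for 10 days. Body weight was recorded daily relative to initial weight.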

BaF3 = experiment: Antitumor activity against TEL-fused cKIT T670I mutant expressing mouse BA/F3 cells allografted in nu/nu mouse assessed as tumor growth inhibition dosed daily via intaperitoneal route after 10 days; assay type: functional, organism-based
In short: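 Female nu/nu mice, 5 weeks old at purchase, given 1 million BaF3-TEL-cKIT-T670I cells in PBS/Matrigel 1:1 subcutaneously on the right flank. At tumour volume 200–400 mm3, randomised into groups of 7 and dosed IP daily for 10 days (25, 50, 100 mg/kg/d or vehicle: 0.5% methylcellulose/0.4% Tween80 in water). Tumour volume (W2×L/2) and body weight recorded daily.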

[23] = tested on: Mast/stem cell growth factor receptor Kit (Homo sapiens), P10721 [T670I]; experiment: Inhibition of partial length human cKIT T670I mutant expressed in bacterial expression system assessed as activity remaining at 1 uM by kinome scan assay

Receptor-type tyrosine-protein kinase FLT3 (Homo sapiens), sequence (P36888 whole entry, the tested form may be a part): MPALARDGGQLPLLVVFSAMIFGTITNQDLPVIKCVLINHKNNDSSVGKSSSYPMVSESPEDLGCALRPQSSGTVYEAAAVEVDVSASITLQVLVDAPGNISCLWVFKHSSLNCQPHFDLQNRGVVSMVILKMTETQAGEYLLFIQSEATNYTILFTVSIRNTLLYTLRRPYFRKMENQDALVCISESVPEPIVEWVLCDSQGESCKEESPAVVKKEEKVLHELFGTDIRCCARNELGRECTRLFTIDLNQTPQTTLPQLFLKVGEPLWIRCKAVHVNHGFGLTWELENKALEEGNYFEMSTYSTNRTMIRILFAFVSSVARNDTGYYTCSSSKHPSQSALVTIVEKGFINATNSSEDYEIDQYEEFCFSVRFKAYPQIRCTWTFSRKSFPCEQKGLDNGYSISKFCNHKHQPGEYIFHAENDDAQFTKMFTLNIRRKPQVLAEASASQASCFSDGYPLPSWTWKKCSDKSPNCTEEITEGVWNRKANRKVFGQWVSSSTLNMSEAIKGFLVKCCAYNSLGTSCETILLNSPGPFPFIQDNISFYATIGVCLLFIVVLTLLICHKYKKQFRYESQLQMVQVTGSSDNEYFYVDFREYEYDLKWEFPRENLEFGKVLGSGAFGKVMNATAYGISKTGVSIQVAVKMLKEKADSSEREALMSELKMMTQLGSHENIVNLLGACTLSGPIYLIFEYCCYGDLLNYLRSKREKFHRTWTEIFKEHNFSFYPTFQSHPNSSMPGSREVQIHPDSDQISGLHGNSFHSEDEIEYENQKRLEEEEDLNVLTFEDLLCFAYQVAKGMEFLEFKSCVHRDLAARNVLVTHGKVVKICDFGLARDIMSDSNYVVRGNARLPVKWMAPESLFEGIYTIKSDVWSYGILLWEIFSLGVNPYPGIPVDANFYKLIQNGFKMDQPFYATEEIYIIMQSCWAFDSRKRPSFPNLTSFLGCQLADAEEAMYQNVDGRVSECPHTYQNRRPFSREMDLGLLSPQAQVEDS

CCC(=O)NCC1CCN(c2ccc(NC(=O)Nc3cccc(Oc4ccnc5cc(OC)c(OC)cc45)c3)cc2C(F)(F)F)CC1
GI50 [1]: 0.099 µM | GI50 [2]: 0.11 µM | GI50 [3]: 0.32 µM | GI50 at 72 h [4]: > 10 µM | GI50 [5]: 0.073 µM | GI50 [6]: 0.026 µM | Ratio IC50 [7]: 7 | IC50 [8]: 0.033 µM | Activity [9]: 0% | Activity [10]: 0.05% | Activity [11]: 0.85% | Activity [12]: 0% | GI50 [13]: 0.24 µM | GI50 [14]: 0.12 µM | GI50 [15]: 0.005 µM | EC50 [16]: < 0.1 µM | EC50 [17]: < 0.1 µM | EC50 [18]: < 0.1 µM | Cmax [19]: 2.56 µg/mL | clearance [20]: 2.76 L/h/kg | MRT inf [21]: 46.8 min | Activity [22]: Non-Toxic | TGI (BaF3): Dose-dependent effect | Activity [23]: < 1%
